dFosB act – mouse delta FosB homodimer activation; 0.99% of 340,000 active; activation, % at 25 µM; AID 493131; P13346; purified delta FosB, TAMRA-CDK5 oligo fluorescence polarization; percent of positive-control signal above neutral wells;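 active = mean activation above about 17%, with every replicate also reaching it, limit read from the data, passing the limit was not always enough; inconclusive = only one of the two conditions met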
Target sequence (P13346 whole entry, looked up): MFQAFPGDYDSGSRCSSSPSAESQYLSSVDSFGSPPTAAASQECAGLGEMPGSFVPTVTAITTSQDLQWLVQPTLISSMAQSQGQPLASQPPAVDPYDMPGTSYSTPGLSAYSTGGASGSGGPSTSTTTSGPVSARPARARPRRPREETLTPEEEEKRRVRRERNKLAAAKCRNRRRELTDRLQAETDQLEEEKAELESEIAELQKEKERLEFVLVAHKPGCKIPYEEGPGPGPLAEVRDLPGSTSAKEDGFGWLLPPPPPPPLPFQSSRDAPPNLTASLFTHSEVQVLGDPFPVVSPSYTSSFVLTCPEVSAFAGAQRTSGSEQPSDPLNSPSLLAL
SR-BI DiI inh – inhibitors of mouse SR-BI mediated HDL lipid uptake | Q61009 | ldlA[mSR-BI] CHO cells, DiI-HDL uptake fluorescence, 3 h | inhibition, % at 12.5 µM | 0.96% of 320,000 active | AID 488896;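 active = mean replicate inhibition of at least 70% and a set share of replicates each scoring 70 or more; inconclusive = meets just one of the two criteria; inactive = fails both criteria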;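 also: 0% = median of neutral control wells and 100% = median of positive control wells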
CAL PDZ FP-1 – inhibitors of human CAL PDZ peptide binding; Q9HD26; purified CAL PDZ, TMR-peptide fluorescence polarization, 1 h; inhibition, % at 20 µM; 0.02% of 330,000 active; AID 504414;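 active = highest replicate inhibition of at least 40%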;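 also: plate controls were DMSO neutral control wells for no effect and unlabeled competitor peptide control wells for full effect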
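Material: tagged CAL PDZ domain; buffer or medium: 25 mM sodium phosphate pH 7.4, 150 mM NaCl, TCEP, IgG, Thesit; compound dosing: single point, 20 µM; schedule: 1 h incubation at room temperature before polarization reading; measured by: FP readout, S and P plane fluorescence; read-out basis: percent inhibition from loss of millipolarization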
CAL PDZ FP-2 – blocks peptide binding to the human CAL PDZ domain. AID 602252. 0.92% of 300,000 active. purified CAL PDZ, TMR-peptide fluorescence polarization, 1 h. inhibition, % at 24.9 µM. Q9HD26;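 active = mean inhibition of at least 30% with at least half of replicates also reaching 30%; inconclusive = no clear call, values can overlap the other calls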;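 also: 0% = DMSO neutral control and 100% = excess unlabeled competitor peptide PRC23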
SR-BI DiI-HDL act – activators of SR-BI mediated HDL lipid uptake; CHO ldlA[mSR-BI] cells, DiI-HDL uptake fluorescence, 3 h; 100 = double the neutral-control signal; AID 504775; activation, % at 12.5 µM; 0.096% of 320,000 active;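 active = mean replicate activation of at least 60% and every replicate at or above 60%; inconclusive = mean or all-replicate condition met, but not both; inactive = mean below 60% and not all replicates reaching 60%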;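 also: 0% = median plate neutral-control signal and 100% = twice that signal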
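Test system: SR-BI-overexpressing, LDLR-lacking CHO cells; Also added: labelled HDL, 10 µg/mL; Measured by: bottom-read cell fluorescence after medium removal, ex 550/em 595 nm; Timing: 3 h uptake period with compound, 37 °C; Buffer or medium: F12, 0.5% BSA, 25 mM HEPES; Doses: single compound concentration, delivered by pin transfer.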
* = called active by the depositor; ? = inconclusive; nt = no result shown. Most compounds without a hit are left out; they make up all but 2.8% or so of the library.

SMILES	dFosB act	SR-BI DiI inh	CAL PDZ FP-1	CAL PDZ FP-2	SR-BI DiI-HDL act
O=C(NNC(=O)c1ccccc1O)c1ccc(S(=O)(=O)Nc2ccccc2F)cc1	-11	59	-3	-1	-59
COc1ccc(CCNC(=O)c2ccc(-c3cccc([N+](=O)[O-])c3)o2)cc1OC	-17	72*	-1	1	-72
COCCNC(=O)C(=O)NCCN1CCNCC1	5	2	0	88*	-2
O=S(=O)(c1ccccc1)N1CCN=C1SCc1ccc(Cl)cc1	-14	-2	-1	44*	2
O=C(O)C1CC=CCC1C(=O)NC12CC3CC(CC(C3)C1)C2 (centres undefined)	3	-7	0	67*	7
CC(=NCCCn1ccnc1)C1=C(O)c2ccccc2C1=O	-21	-61	-3	0	61*
C[C@H]1CN([C@@H](C)CO)C(=O)c2cc(NC(=O)NC3CCCCC3)ccc2O[C@H]1CN(C)C(=O)Nc1ccc(C(F)(F)F)cc1	-1	74*	0	-3	-74
O=C(CN1C(=O)NC(Cc2c[nH]c3ccccc23)C1=O)NCCc1ccccc1 (centres undefined)	-1	3	0	-3	-3
CC(C)(C)NC(=O)C(=O)NNC(=O)C12CC3CC(CC(C3)C1)C2	3	-111	nt	-3	111*
Cc1cc(NC(=O)c2ccc(F)cc2)n(-c2ccccn2)n1	-46	40	-2	12	-40
O=C(c1cccs1)N1N=C(c2ccccc2)CC1c1ccccc1O (centres undefined)	31*	6	-3	-2	-6
CCCCN1CC(O)=C(c2nc(-c3ccc(Cl)cc3)cs2)C1=N	-6	58	23	-3	-58
Cc1ccc(NCCN(C)C)c2c(=O)c3cc(O)ccc3sc12	43*	16	6	2	-16
CCN(CC)CC(=O)NCC1(c2ccccc2)CCCC1	2	-30	-2	0	30
Cc1ccc(-c2nnc(N3CCN(C(=O)COc4cccc(C)c4)CC3)c3ccccc23)cc1	-5	64	0	0	-64
CCN(CC)CCCn1c2c(c(SCC(=O)Nc3nccs3)nc1=O)CCC2	0	-11	-1	-3	11
Cc1cc(N/N=C/c2ccc(O)cc2)c2cccc(C)c2n1	105*	10	6	-4	-10
c1ccc(-c2nccc(-c3ccc(-n4cnc5ccccc54)cc3)n2)cc1	130*	65	-2	-4	-65
COc1ccc(NC(=O)C(CC(=O)O)Cc2ccc(Cl)cc2)cc1 (centres undefined)	-1	-52	-1	-5	52
Cc1ccc(CSc2nnc(-c3ccncc3)n2C)cc1	-7	10	-4	-2	-10
O=C1OC(COc2ccc(Br)cc2)CN1c1ccccc1 (centres undefined)	3	-34	-1	87*	34
C(=N\n1cnnc1)/c1cn(Cc2ccccc2)c2ccccc12	-5	24	-4	-3	-24
Cc1cccc(COc2ccccc2C(=O)OCC(=O)N(C)c2c(N)n(Cc3ccccc3)c(=O)[nH]c2=O)c1	-7	87*	-2	-1	-87
O=C(Nc1cccc(C(=O)N2CCCC2)c1)C1CCCC1	3	-12	-1	-7	12
FC(F)Oc1ccc(/C=N/c2c(-c3ccc(OC(F)F)cc3)nc3n2CCS3)cc1	-7	74*	-1	-2	-74
SMILES	dFosB act	SR-BI DiI inh	CAL PDZ FP-1	CAL PDZ FP-2	SR-BI DiI-HDL act
Cc1cc(C)c(OCC(=O)Nc2nnc(C3CC3)s2)c(C)c1	1	-6	-1	-2	6
O=C(CSc1nnc(NC(=O)c2ccco2)s1)Nc1ccc2c(c1)OCCO2	66*	-10	-1	-2	10
COc1ccc(C(=O)Nc2cc(OC)c(Cl)cc2OC)cc1	3	57	-1	37*	-57
CC(=O)Nc1cccc(C(=O)N/N=C/c2cccnc2)c1	-12	6	0	-5	-6
O=C(c1ccc2nccnc2c1)N1CCCC(Nc2ccc(F)c(F)c2)C1 (centres undefined)	-12	-8	-1	51*	8
COCCCNC1CS(=O)(=O)CC1O (centres undefined)	0	-23	8	73*	23
C/C(=N\NC(=O)c1ccc(C)cc1)c1c(C)[nH]n(-c2ccccc2)c1=O	-1	125*	nt	-5	-125
COc1ccc(-c2nc(N)ncc2-c2ccc(OC)c(OC)c2)c(O)c1	-6	nt	nt	59*	nt
Cc1ccccc1NC(=O)CCCCC(=O)Nc1ccccc1C	6	-5	-1	7	5
Cc1[nH]c2ccccc2c1C(c1ccccn1)N1CCCC1 (centres undefined)	-4	nt	-1	0	nt
CC1CCCCN1C(=O)c1cccc(NC(=O)c2ccccc2)c1 (centres undefined)	-4	26	-1	76*	-26
C=CCCC(=O)Nc1nc(C)c(-c2csc(Nc3cc(Cl)ccc3OC)n2)s1	-9	87*	0	3	-87
COC(=O)c1ccccc1SCC(=O)Nc1ccc(N2CCOCC2)cc1	3	25	-2	64*	-25
Cc1occc1C(=O)Nc1sc2c(c1C(N)=O)CCCCC2	1	73*	-1	-1	-73
CCN(CC)CCNC(=O)c1cc2c(-c3ccc(Cl)cc3)nn(C)c2s1	-66	69	-16	nt	-69
CCOc1ccc(CCNC(=O)COC(=O)c2oc3ccccc3c2COC)cc1OCC	-13	55	0	-7	-55
COc1ccc(C(=O)N=C2SC3CS(=O)(=O)CC3N2Cc2ccc(F)cc2)cc1 (centres undefined)	16	18	-2	1	-18
O=C(Nc1cccc(C(F)(F)F)c1)c1ccc2nc(-c3ccco3)c(-c3ccco3)nc2c1	-14	82*	1	0	-82
Cc1ccc(NC(=O)NCC2CCN(Cc3cccc(Cl)c3)CC2)cc1Cl	20*	-5	-5	-10	5
O=C(Cn1sc2ccccc2c1=O)N1CCN(C(=O)c2ccco2)CC1	0	4	0	-8	-4
CC1CCC(C(C)C)C(OC(=O)C2=C3c4ccccc4S(=O)(=O)N3CC2)C1 (centres undefined)	-9	71*	nt	-3	-71
O=C(NCCc1ccc2c(c1)OCCO2)c1ccccn1	-4	-4	-2	-2	4
Cc1c(Cl)cccc1NC(=O)NCc1ccccn1	-9	-17	-1	-1	17
CC(=O)Nc1ccc(NC(=O)c2cc(C3CC3)nc3c2cnn3C(C)C)cc1	0	?	-2	-1	-75
Cc1ccc(NS(=O)(=O)c2ccc(Cl)c(N=Nc3c(O)[nH]c(=O)[nH]c3=O)c2)cc1Cl	-9	9	0	31*	-9
Cc1ccc(-c2nnn(CC(=O)N(CC(=O)NC3CCCC3)c3ccccc3F)n2)o1	-3	nt	-2	-5	nt
COc1ccc(CC(=S)NCCc2ccccc2)cc1	0	nt	-1	0	nt

High-throughput results from PubChem BioAssay.
